Experimental data as given in ChEMBL document CHEMBL4138248, “Discovery of naphtho[1,2-d]oxazole derivatives as potential anti-HCV agents through inducing heme oxygenase-1 expression” (Eur J Med Chem, 2018).

Key:
[1] = test system: Hepatitis C virus; experiment: Antiviral activity against HCV infected in human Huh7 cells assessed as inhibition of viral RNA replication after 3 days by RT-qPCR method; format: functional, organism-based, Hepacivirus hominis; conditions: Huh-7, 72 h
[2] = Cytotoxicity against human Ava5 cells assessed as cell viability at 20 uM after 72 hrs by XTT assay relative to control; format: cell-based; conditions: read-out: Activity
In short: (§1)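 XTT viability assay run alongside the antiviral assays. Ava5 cells were plated at 5×10^3 per well and exposed to 20 or 200 μM for 72 h at 37 °C in humidified 5% CO₂. Viability is expressed as % of untreated cells.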

[3] = Cytotoxicity against human Ava5 cells assessed as cell viability at 200 uM after 72 hrs by XTT assay relative to control; format: cell-based; conditions: read-out: Activity; in short: as §1
[4] = test system: Hepatitis C virus; experiment: Antiviral activity against HCV infected in human Ava5 cells assessed as inhibition of viral RNA replication at 20 uM after 3 days by RT-qPCR method relative to control; format: functional, Hepacivirus hominis; conditions: Ava5, 72 h
In short: (§2)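 Ava5 replicon cells were exposed to 5 or 20 μM for 3 days, starting from 10 mM DMSO stocks diluted in medium. HCV RNA was quantified by RT-qPCR against gapdh and expressed as % inhibition relative to untreated control. Ribavirin was the reference drug. Mean ± SD of three independent experiments.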

[5] = test system: Hepatitis C virus; experiment: Antiviral activity against HCV infected in human Ava5 cells assessed as inhibition of viral RNA replication at 5 uM after 3 days by RT-qPCR method relative to control; format: functional, Hepacivirus hominis; conditions: Ava5, 72 h; in short: as §2
[6] = test system: Hepatitis C virus; experiment: Antiviral activity against HCV Con1 infected in human Ava5 cells assessed as inhibition of viral RNA replication after 3 days by RT-qPCR method; format: functional, organism-based, Hepacivirus hominis; conditions: isolate Con1, Ava5, 72 h
In short: (§3)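 Ava5 cells (Huh-7 hepatoma cells carrying an HCV replicon, grown in DMEM/10% FBS with 1 mg·mL⁻¹ G418) were treated for 3 days with a range of concentrations. HCV RNA was measured by RT-qPCR and normalized to cellular gapdh mRNA. Values are mean ± SD of three independent experiments, each in triplicate.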

[7] = Cytotoxicity against human Ava5 cells assessed as decrease in cell viability after 72 hrs by XTT assay; format: cell-based
In short: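 XTT assay on […] Ava5 cells at 5×10^3 per well with serial dilutions for 72 h at 37 °C in 5% CO₂. CC50 is the concentration giving 50% growth inhibition.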

[8] = Selectivity index, ratio of CC50 for human Ava5 cells to IC50 for HCV; format: toxicity; conditions: read-out: Ratio CC50/IC50
In short: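 SI = CC50/IC50. CC50 comes from 72 h XTT in […] Ava5 cells. IC50 is the concentration giving 50% inhibition of HCV, measured by RT-qPCR after 3 days in Ava5 cells.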

[9] = test system: Hepatitis C virus; experiment: Antiviral activity against HCV infected in human Ava5 cells assessed as inhibition of viral RNA replication after 3 days by RT-qPCR method; format: functional, organism-based, Hepacivirus hominis; conditions: Ava5, 72 h; in short: as §3

Structure (SMILES) | EC50 [1] | viability at 72 h, 20 µM [2] | viability at 72 h, 200 µM [3] | inhibition at 20 µM [4] | inhibition at 5 µM [5] | EC50 [6] | CC50 at 72 h [7] | selectivity ratio [8] | IC50 [9]
COc1cc(NCc2cc3ccccc3oc2=O)cc(OC)c1OC | 12 µM | – | – | – | – | – | – | – | –
COc1ccc(-c2nc3c(cc(Nc4ccccc4)c4ccccc43)o2)cc1 | – | 86.3% | 68.5% | 5.31% | 3.7% | – | – | – | –
Clc1ccc(Nc2cc3oc(-c4ccco4)nc3c3ccccc23)cc1 | – | 83.5% | 28.9% | 4.51% | 3.2% | – | – | – | –
COc1ccc(Nc2cc3oc(-c4ccc(Cl)cc4)nc3c3ccccc23)cc1 | – | 103% | 98.2% | 35.6% | 3.2% | – | – | – | –
COc1ccc(-c2nc3c(cc(N(C)c4ccc(Cl)cc4)c4ccccc43)o2)cc1 | – | 107% | 93% | 6.5% | 2.5% | – | – | – | –
c1ccc(Nc2cc3oc(-c4ccccc4)nc3c3ccccc23)cc1 | – | 87% | 25.5% | 4.28% | 3.51% | – | – | – | –
COc1ccc(-c2nc3c(cc(N(C)c4ccc(OC)cc4)c4ccccc43)o2)cc1 | – | 73.6% | 56.3% | 8.5% | 5.6% | – | – | – | –
CN(c1ccc(Cl)cc1)c1cc2oc(-c3ccco3)nc2c2ccccc12 | – | 73% | 26.5% | 3.12% | 2.7% | – | – | – | –
Clc1ccc(Nc2cc3oc(-c4ccccc4)nc3c3ccccc23)cc1 | – | 107% | 93% | 3.53% | 1.2% | – | – | – | –
COc1ccc(N(C)c2cc3oc(-c4ccco4)nc3c3ccccc23)cc1 | – | 49.5% | 32.3% | 31.5% | 2.5% | – | – | – | –
COc1ccc(-c2nc3c(cc(Nc4ccc(Cl)cc4)c4ccccc43)o2)cc1 | – | 83.7% | 23.4% | 8.5% | 4.5% | – | – | – | –
Cc1ccc2nc(Nc3ccc([N+](=O)[O-])cc3)sc2c1 | – | – | – | – | – | 8 µM | – | – | –
CN(c1ccccc1)c1cc2oc(-c3ccc(Cl)cc3)nc2c2ccccc12 | – | 94.7% | 29.6% | 5.12% | 4.2% | – | – | – | –
CN(c1ccccc1)c1cc2oc(-c3ccccc3)nc2c2ccccc12 | – | 82.3% | 25.5% | 2.31% | 1.5% | – | – | – | –
c1ccc(Nc2cc3oc(-c4ccco4)nc3c3ccccc23)cc1 | – | 81.2% | 31.5% | 2.53% | 1.8% | – | – | – | –
Clc1ccc(-c2nc3c(cc(Nc4ccccc4)c4ccccc43)o2)cc1 | – | 99.9% | 62.4% | 3.33% | 2.5% | – | – | – | –
COc1ccc(N(C)c2cc3oc(-c4ccc(Cl)cc4)nc3c3ccccc23)cc1 | – | 94.7% | 29.6% | 2.65% | 2.4% | – | – | – | –
COc1ccc(-c2nc3c(cc(N(C)c4ccccc4)c4ccccc43)o2)cc1 | – | 69.2% | 54% | 3.21% | 2.5% | – | – | – | –
COc1ccc(Nc2cc3oc(-c4ccc(OC)cc4)nc3c3ccccc23)cc1 | – | 63.4% | 28.5% | 5.6% | 3.2% | – | – | – | –
CN(c1ccccc1)c1cc2oc(-c3ccco3)nc2c2ccccc12 | – | 88.8% | 40.6% | 3.54% | 2.9% | – | – | – | –
NC(=O)c1ncn([C@@H]2O[C@H](CO)[C@@H](O)[C@H]2O)n1 [RIBAVIRIN] | – | 71.4% | 26.8% | 65.7% | 31.2% | – | 106 µM | 8.08 | 13.2 µM
CN(c1ccc(Cl)cc1)c1cc2oc(-c3ccccc3)nc2c2ccccc12 | – | 81% | 25.5% | 1.21% | 1.2% | – | – | – | –
Clc1ccc(Nc2cc3oc(-c4ccc(Cl)cc4)nc3c3ccccc23)cc1 | – | 60.2% | 27.5% | 55.2% | 8.1% | – | 83.7 µM | 4.71 | 17.8 µM
CN(c1ccc(Cl)cc1)c1cc2oc(-c3ccc(Cl)cc3)nc2c2ccccc12 | – | 86.4% | 30.2% | 2.56% | 1.1% | – | – | – | –
COc1ccc(Nc2cc3oc(-c4ccccc4)nc3c3ccccc23)cc1 | – | 92.7% | 37.1% | 86.7% | 75.5% | – | 158 µM | 48.4 | 3.27 µM
COc1ccc(N(C)c2cc3oc(-c4ccccc4)nc3c3ccccc23)cc1 | – | 83.6% | 27.5% | 3.51% | 3.4% | – | – | – | –
